In ChEMBL document CHEMBL1152612, “Ursolic acid derivatives induce cell cycle arrest and apoptosis in NTUB1 cells associated with reactive oxygen species” (Bioorg Med Chem, 2009):
The source made the active and inactive calls. The rule behind the calls is not given here.

Columns and labels:
[1] = biological target: Tubulin (Homo sapiens) (UniProt P68371+Q9H4B7+P0DPH7+P68366+Q13509+Q71U36+P04350+Q3ZCM7+P07437+P68363+Q9BQE3+Q6PEY2+Q13885+Q9BVA1+Q9BUF5); test: Inhibition of tubulin polymerization in human NTUB1 cells assessed as blockade of microtubule assembly at 10 nM by indirect immunofluorescence staining; format: cell-based
Procedure, shortened: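 NTUB1 cells on coverslips were treated for 24 h, then fixed in 2% formaldehyde/PBS for 20 min and in cold methanol (−20 °C) for 3 min. Stained with anti-α-tubulin monoclonal antibody for 3 h at room temperature, then rhodamine-conjugated secondary antibody for 1 h in the dark. Mounted in 80% glycerol/PBS and examined by fluorescence microscopy.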

[2] = Cytotoxicity against human NTUB1 cells after 72 hrs by MTT assay; format: functional, cell-based; settings: NTUB1, 72 h
Procedure, shortened: (§1)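 Cells grown in RPMI 1640 with 10% FBS, penicillin/streptomycin and 2 mM L-glutamine at 37 °C under 5% CO₂. Seeded 1800 cells/well, left overnight, then given graded compound concentrations for 72 h; compounds diluted from DMSO, 0.1% DMSO in medium and in controls. MTT 2 mg/mL in PBS for 3 h, formazan dissolved in DMSO, absorbance 540 nm. Viability given as % of control; IC50 by median-effect analysis, mean ± SD.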

[3] = tested on: PC-3; test: Cytotoxicity against human PC3 cells at 50 uM after 72 hrs by MTT assay; format: functional, cell-based; procedure, shortened: as §1
[4] = tested on: A549; test: Cytotoxicity against human A549 cells at 50 uM after 72 hrs by MTT assay; format: functional, cell-based; procedure, shortened: as §1
[5] = Induction of apoptosis in human NTUB1 cells assessed as accumulation at subG1 phase at 20 uM after 24 hrs using propidium iodide staining by flow cytometry; format: functional
Procedure, shortened: (§2)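 NTUB1 cells plated at 8 × 10⁵ per 10 cm dish and exposed to compound for 24 or 48 h; untreated controls got medium alone. Cells trypsinized, PBS-washed and fixed overnight in ice-cold MeOH at −20 °C, then stained with 50 µg/mL propidium iodide plus RNase A. DNA content was read by flow cytometry, with apoptosis taken as sub-G1 accumulation. Three independent experiments.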

[6] = Cell cycle arrest in human NTUB1 cells assessed as accumulation at G1 phase at 20 uM after 24 hrs using propidium iodide staining by flow cytometry; format: functional, cell-based; procedure, shortened: as §2
[7] = Cell cycle arrest in human NTUB1 cells assessed as accumulation at S phase at 20 uM after 24 hrs using propidium iodide staining by flow cytometry; format: functional, cell-based; procedure, shortened: as §2
[8] = Cell cycle arrest in human NTUB1 cells assessed as accumulation at G2/M phase at 20 uM after 24 hrs using propidium iodide staining by flow cytometry; format: functional, cell-based; procedure, shortened: as §2
[9] = Induction of apoptosis in human NTUB1 cells assessed as accumulation at subG1 phase at 40 uM after 24 hrs using propidium iodide staining by flow cytometry; format: functional; procedure, shortened: as §2
[10] = Cell cycle arrest in human NTUB1 cells assessed as accumulation at G1 phase at 40 uM after 24 hrs using propidium iodide staining by flow cytometry; format: functional, cell-based; procedure, shortened: as §2
[11] = Cell cycle arrest in human NTUB1 cells assessed as accumulation at S phase at 40 uM after 24 hrs using propidium iodide staining by flow cytometry; format: functional, cell-based; procedure, shortened: as §2
[12] = Cell cycle arrest in human NTUB1 cells assessed as accumulation at G2/M phase at 40 uM after 24 hrs using propidium iodide staining by flow cytometry; format: functional, cell-based; procedure, shortened: as §2
[13] = Cytotoxicity against human NTUB1 cells assessed as cell viability at >30 uM after 72 hrs by MTT assay; format: functional; procedure, shortened: as §1

In the case of `CC(=O)O[C@H]1C(=O)[C@@]2(C)[C@H]([C@H](OC(=O)c3ccccc3)[C@]3(O)C[C@H](OC(=O)[C@H](O)[C@@H](NC(=O)c4ccccc4)c4ccccc4)C(C)=C1C3(C)C)[C@]1(OC(C)=O)CO[C@@H]1C[C@@H]2O`, the Activity [1] is reported as “Active”.
In the case of `C[C@H]1[C@H](C)CC[C@]2(C(=O)O)CC[C@]3(C)C(=CC[C@@H]4[C@@]5(C)CC[C@H](OC(=O)CCC(=O)O)C(C)(C)[C@@H]5CC[C@]43C)[C@H]12`, the IC50 [2] is reported as 8.65 µM, the Activity [3] is reported as “Active” and the Activity [4] is reported as “Active”. For the same molecule, the Activity [5] was 7.27%, the Activity [6] was 13.1% and the Activity [7] was 18.5%. For the same molecule, the Activity [8] was 24.1%, the Activity [9] was 61.37% and the Activity [10] was 18.9%. For the same molecule, the Activity [11] was 7.51% and the Activity [12] was 7.36%.
For `COC(=O)[C@]12CC[C@@H](C)[C@H](C)[C@H]1C1=CC[C@@H]3[C@@]4(C)CCC(=O)C(C)(C)[C@@H]4CC[C@@]3(C)[C@]1(C)CC2`, the IC50 [2] was 29.6 µM.
In the case of `C=C(C)[C@@H]1CC[C@]2(C)[C@H](CC=C3[C@@H]4[C@@H](C)[C@H](C)CC[C@]4(C(=O)O)CC[C@]32C)[C@@]1(C)CCC(=O)OC`, the Activity [13] is reported as 62.77% and the IC50 [2] is reported as over 30 µM.
Molecule `C[C@H]1[C@H](C)CC[C@]2(C(=O)O)CC[C@]3(C)C(=CC[C@@H]4[C@@]5(C)CC[C@H](O)C(C)(C)[C@@H]5CC[C@]43C)[C@H]12` [URSOLIC ACID] has an IC50 [2] of 29.4 µM.
In the case of `CCC(=O)O[C@H]1CC[C@]2(C)[C@H]3CC=C4[C@@H]5[C@@H](C)[C@H](C)CC[C@]5(C(=O)O)CC[C@@]4(C)[C@]3(C)CC[C@H]2C1(C)C`, the Activity [13] is reported as 72.53% and the IC50 [2] is reported as over 30 µM.
`C[C@H]1[C@H](C)CC[C@]2(C(=O)O)CC[C@]3(C)C(=CC[C@@H]4[C@@](C)(CCC(=O)O)[C@H](C(C)(C)O)CC[C@]43C)[C@H]12` showed an Activity [13] of 56.04% and an IC50 [2] of over 30 µM.
For `CCCCCOC(=O)[C@]12CC[C@@H](C)[C@H](C)[C@H]1C1=CC[C@@H]3[C@@]4(C)CC[C@H](O)C(C)(C)[C@@H]4CC[C@@]3(C)[C@]1(C)CC2`, the IC50 [2] was 27.8 µM.
With `C[C@H]1[C@H](C)CC[C@]2(C(=O)O)CC[C@]3(C)C(=CC[C@@H]4[C@@]5(C)CCC(=O)C(C)(C)[C@@H]5CC[C@]43C)[C@H]12` [URSONIC ACID] the IC50 [2] was 21.4 µM.
Work on `C[C@H]1[C@H](C)CC[C@]2(C(=O)OCC(=O)OC(C)(C)C)CC[C@]3(C)C(=CC[C@@H]4[C@@]5(C)CC[C@H](O)C(C)(C)[C@@H]5CC[C@]43C)[C@H]12` yielded an Activity [13] of 64.85% and an IC50 [2] of over 30 µM.
For `CCOC(=O)[C@]12CC[C@@H](C)[C@H](C)[C@H]1C1=CC[C@@H]3[C@@]4(C)CC[C@H](O)C(C)(C)[C@@H]4CC[C@@]3(C)[C@]1(C)CC2`, the IC50 [2] was 13.5 µM.
In the case of `CC(C)CC(=O)O[C@H]1CC[C@]2(C)[C@H]3CC=C4[C@@H]5[C@@H](C)[C@H](C)CC[C@]5(C(=O)O)CC[C@@]4(C)[C@]3(C)CC[C@H]2C1(C)C`, the IC50 [2] is reported as 31 µM.
